# pIC50: −log10 of the molar value.
# Tests used:
# [1] = Antioxidant activity assessed as superoxide scavenging activity by NBT reduction assay; type: functional
# Procedure, shortened: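 Superoxide radicals produced in vitro by a non-enzymatic system; scavenging followed by nitro blue tetrazolium photoreduction, read spectrophotometrically at 560 nm; activity given as the concentration giving 50% inhibition (IC50).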
# [2] = tested on: Radical scavenging activity; experiment: Antioxidant activity assessed as DPPH free radical scavenging activity; type: functional
# Procedure, shortened: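 Scavenging measured as reduction of the coloured DPPH (1,1-diphenyl-2-picrylhydrazyl) radical in methanolic solution; activity given as IC50.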
SMILES,pIC50 [1],pIC50 [2]
COc1ccc(/C=C2\COc3c(ccc(OC)c3O)C2=O)cc1 [INTRICATIN],< 3.70,< 3.70
O=C1O[C@H]([C@@H](O)CO)C(O)=C1O [ASCORBIC ACID],3.07,4.60
COc1ccc(O)c(C(C)(C)C)c1.COc1ccc(O)cc1C(C)(C)C [BUTYLATED HYDROXYANISOLE],3.02,4.47

# Continued by rising pIC50 [1], values first:
pIC50 [1],pIC50 [2],SMILES
4.52,5.00,COc1ccc(/C=C2\COc3c(ccc(O)c3O)C2=O)cc1 [INTRICATINOL]
4.58,5.08,O=C1/C(=C/c2ccc(O)cc2)COc2c1ccc(O)c2O
5.07,5.35,O=C1/C(=C/c2ccc(O)c(O)c2)COc2c1ccc(O)c2O

# Reference: ChEMBL document CHEMBL1148841, “Synthesis, structural revision, and antioxidant activities of antimutagenic homoisoflavonoids from Hoffmanosseggia intricata” (Bioorg Med Chem Lett, 2007)
